# Calls of active or inactive are those of the source. The rule behind the calls is not given here.
# Experiments:
# Vaccinia virus = assay: Antiviral activity against Vaccinia virus Elstree-Lister infected in african green monkey Vero cells after 3 days by plaque reduction assay; type: functional, organism-based; settings: Orthopoxvirus vaccinia, 72 h
# [1] = system: Vesicular stomatitis virus; assay: Antiviral activity against VSV Indiana lab infected in african green monkey Vero cells after 2 days by plaque reduction assay; type: functional, organism-based
# [2] = Cytotoxicity against human MT4 cells after 96 hrs by MTT assay; type: cell-based; settings: MT4 cells
# Procedure, shortened: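 Exponentially growing MT-4 cells at 1 × 10^5 cells/mL in RPMI-1640 with 10% FCS, exposed to serial compound dilutions at 37 °C, 5% CO2. Viability by MTT after 96 h; CC50 is the concentration reducing viability of mock-infected cells by 50%.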
# Poliovirus 1 = assay: Antiviral activity against Polio virus type1 Sabin strain Chat infected in african green monkey Vero cells after 2 days by plaque reduction assay; type: functional, organism-based, Human poliovirus 1 strain Sabin; settings: Enterovirus C, 48 h
# [3] = Cytotoxicity against BHK cells after 48 to 96 hrs by MTT assay; type: cell-based, Mesocricetus auratus; settings: hamster
# Procedure, shortened: (§1)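 Cell seeding: MDBK at 6 × 10^5 cells/mL in MEM-E with 10% horse serum and 1 mM Na pyruvate; BHK at 1 × 10^6 cells/mL in MEM-E with 10% FBS. Serial compound dilutions, 37 °C, 5% CO2. Viability of mock-infected cells by MTT after 48–96 h; CC50 is the concentration reducing viability by 50%.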
# Yellow fever virus = assay: Antiviral activity against Yellow fever virus 17D infected in BHK cells assessed as protection from virus-induced cytopathogenicity after 3 to 4 days by MTT method; type: functional, organism-based
# [4] = system: Human immunodeficiency virus 1; assay: Antiviral activity against HIV1 3B infected in human MT4 cells assessed as protection from virus-induced cytopathogenicity after 4 days by MTT method; type: functional, organism-based
# Procedure, shortened: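 MT-4 cells, 1 × 10^4/well in RPMI with or without serial compound dilutions, infected with HIV-1 IIIB, 100 CCID50 (m.o.i. 0.01). Protection from virus-induced cytopathogenicity read by MTT.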
# [5] = Cytotoxicity against african green monkey Vero cells; type: cell-based; settings: chlorocebus sabaeus
# Procedure, shortened: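 Vero 76 monolayers exposed to serial compound dilutions, run in parallel on the same 24-well plates as the plaque-reduction assays. CC50 is the concentration reducing viability of mock-infected cells by 50%.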
# [6] = system: Respiratory syncytial virus; assay: Antiviral activity against RSV A2 infected in african green monkey Vero cells after 5 days by plaque reduction assay; type: functional, organism-based; settings: human respiratory syncytial virus, A2, Vero, 120 h
# Procedure, shortened: (§2)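 Plaque reduction assay. Vero 76 cells at 2 × 10^5/well, grown overnight to confluence in D-MEM with 10% FBS. Infected 2 h with 50–100 PFU/well, unadsorbed virus removed. Overlay of D-MEM with 1% inactivated FBS and 0.75% methylcellulose, with or without serial compound dilutions. Incubated at 37 °C for 3 days (HSV-1 KOS, CVB-2 Ohio-1) or 5 days (RSV A2). Fixed and stained with crystal violet in 50% ethanol; plaques counted; EC50 by linear regression.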
# [7] = system: Bovine viral diarrhea virus 1; assay: Antiviral activity against Bovine viral diarrhea virus NADL infected in MDBK cells assessed as protection from virus-induced cytopathogenicity after 3 to 4 days by MTT method; type: functional, organism-based, Bovine viral diarrhea virus 1-NADL; settings: Bovine viral diarrhea virus isolates and strains, MDBK
# Procedure, shortened: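 Cytopathogenicity protection assay. MDBK cells at 3 × 10^4/well, grown overnight to confluence. Infected with BVDV NADL at m.o.i. 0.01 in MEM-E with 0.5% inactivated FBS, 1 mM Na pyruvate and 1% kanamycin. Serial compound dilutions added after 1 h. After 3–4 days at 37 °C, viability read by MTT; EC50 is the concentration giving 50% protection.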
# [8] = Cytotoxicity against MDBK cells after 48 to 96 hrs by MTT assay; type: cell-based, Bos taurus; settings: cattle, MDBK cells; procedure, shortened: as §1
# Human alphaherpesvirus 1 = assay: Antiviral activity against HSV1 KOS infected in african green monkey Vero cells after 3 days by plaque reduction assay; type: functional, organism-based; settings: Human alphaherpesvirus 1, KOS, 72 h; procedure, shortened: as §2
# Coxsackievirus B2 = assay: Antiviral activity against Human coxsackievirus B2 Ohio-1 infected in african green monkey Vero cells after 3 days by plaque reduction assay; type: functional, organism-based, Coxsackievirus B2 (strain Ohio-1); settings: Enterovirus B, Vero, 72 h; procedure, shortened: as §2
SMILES,EC50 (Vaccinia virus) [µM],Activity [1],CC50 at 96 h [2] [µM],EC50 (Poliovirus 1) [µM],CC50 [3] [µM],EC50 (Yellow fever virus) [µM],Activity [4],CC50 [5] [µM],EC50 [6] [µM],EC50 [7] [µM],CC50 [8] [µM],EC50 (Human alphaherpesvirus 1) [µM],EC50 (Coxsackievirus B2) [µM]
COc1ccc(-c2nc3cc(C(F)(F)F)ccc3[nH]2)cc1,> 15,inactive,2,> 15,> 100,> 100,inactive,15,> 15,1,> 100,> 15,7
COc1ccc(-c2nc3cc(Cl)c(Cl)cc3[nH]2)c(N)c1,> 75,inactive,3,> 75,> 100,> 100,inactive,75,> 75,> 6.5,6.5,> 75,> 75
O=[N+]([O-])c1ccc(-c2nc3cc(C(F)(F)F)ccc3n2C23CC4CC(CC(C4)C2)C3)cc1,> 100,inactive,≥ 100,> 100,> 100,> 100,inactive,> 100,> 100,> 100,> 100,> 100,> 100
COc1ccc(-c2nc3cc(C(C)=O)ccc3[nH]2)c(OC)c1OC,> 100,inactive,> 100,> 100,> 100,> 100,inactive,> 100,> 100,> 100,> 100,40,> 100
COc1ccc(-c2nc3cc(C(F)(F)F)ccc3[nH]2)c(OC)c1,> 100,inactive,> 100,> 100,> 100,> 100,inactive,> 100,> 100,> 100,> 100,> 100,32
O=[N+]([O-])c1ccc(-c2nc3cc(C(F)(F)F)ccc3n2C2CCCCC2)cc1,87,inactive,49,> 100,> 100,> 100,inactive,> 100,> 100,60,68,> 100,45
Fc1ccc(-c2nc3cc(C(F)(F)F)ccc3[nH]2)cc1,8,inactive,22,> 60,25,> 25,inactive,60,> 60,> 19,19,> 60,13
COc1ccc(-c2nc3cc([N+](=O)[O-])ccc3[nH]2)c(OC)c1OC,> 100,inactive,> 100,> 100,> 100,> 100,inactive,> 100,> 100,> 100,> 100,> 100,> 100
COc1ccc(-c2nc3cc(Cl)c(Cl)cc3[nH]2)cc1,> 30,inactive,1,> 30,18,> 18,inactive,30,> 30,> 2.5,2.5,20,10
COc1ccc(-c2nc3cc([N+](=O)[O-])ccc3[nH]2)c(OC)c1,> 100,inactive,> 100,> 100,> 100,> 100,inactive,> 100,> 100,45,> 100,> 100,> 100
COc1ccc(-c2nc3cc(C(F)(F)F)ccc3[nH]2)c([N+](=O)[O-])c1,> 20,inactive,85,> 20,100,> 100,inactive,20,> 20,> 55,55,> 20,> 20
O=[N+]([O-])c1ccc(-c2nc3cc(C(F)(F)F)ccc3[nH]2)c([N+](=O)[O-])c1,> 25,inactive,9,> 25,8,> 8,inactive,25,> 25,> 16,16,> 25,9
O=[N+]([O-])c1ccc(-c2nc3ccccc3[nH]2)c([N+](=O)[O-])c1,> 100,inactive,7,> 100,> 100,> 100,inactive,> 100,> 100,> 20,20,25,40
Fc1cccc(F)c1-c1nc2cc(Cl)c(Cl)cc2[nH]1,> 100,inactive,17,> 100,> 100,> 100,inactive,> 100,> 100,> 43,43,> 100,30
COc1ccc(-c2nc3cc(Cl)c(Cl)cc3[nH]2)c([N+](=O)[O-])c1,> 80,inactive,2,> 80,80,> 80,inactive,80,> 80,> 28,28,> 80,> 80
COc1ccc(-c2nc3cc(C(C)=O)ccc3[nH]2)c(OC)c1,> 100,inactive,> 100,> 100,> 100,> 100,inactive,> 100,> 100,42,> 100,> 100,> 100
Oc1ccc(-c2nc3cc(Cl)c(Cl)cc3[nH]2)cc1,> 18,inactive,12,> 18,29,> 29,inactive,18,7,> 11,11,> 18,> 18
O=[N+]([O-])c1ccc(-c2nc3cc(C(F)(F)F)ccc3[nH]2)cc1,4,inactive,6,> 45,18,> 18,inactive,45,> 45,> 6,6,> 45,12
Cn1c(-c2ccc([N+](=O)[O-])cc2)nc2cc(C(F)(F)F)ccc21,> 100,inactive,≥ 100,> 100,> 100,> 100,inactive,> 100,> 100,> 100,> 100,> 100,> 100

# — ChEMBL document CHEMBL1156237, “Antiviral activity of benzimidazole derivatives. II. Antiviral activity of 2-phenylbenzimidazole derivatives” (Bioorg Med Chem, 2010)
